Data as given in ChEMBL document CHEMBL4118047, “Antiplasmodial Sesquiterpenoid Lactones from Trichospira verticillata: Structure Elucidation by Spectroscopic Methods and Comparison of Experimental and Calculated ECD Data” (J Nat Prod, 2017).

Experiments:
Plasmodium falciparum = assay: Antiplasmodial activity against Plasmodium falciparum Dd2 after 72 hrs by SYBR Green I dye-based assay; format: functional, organism-based; settings: Dd2, 72 h
Summary of the method: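 Ring-stage Dd2 cultures at 1% hematocrit and 1% parasitemia grown 72 h at 37 °C under 5.05% CO₂/4.93% O₂/90.2% N₂ with increasing drug concentrations. Viability read by SYBR Green I DNA quantitation in lysis buffer (0.4 μL dye/mL). IC₅₀ by nonlinear regression. Mean of three independent determinations, each in duplicate, ±SEM.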

HEK293 = assay: Cytotoxicity against HEK293 cells assessed as reduction in cell viability after 24 hrs by resazurin dye based assay; settings: Homo sapiens, HEK293, 24 h
Summary of the method: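 10,000 HEK293 cells per well allowed to adhere, then medium replaced with medium containing varying compound amounts for 24 h. Resazurin sodium salt (0.125 mg/mL, 10 μL per well) added for 2 h. Viability from fluorescence at 585 nm, excitation 540 nm.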

A2780 = assay: Antiproliferative activity against human A2780 cells after 2 days by alamar blue assay; format: functional, cell-based; settings: A2780, 48 h

Compound | IC50 (Plasmodium falciparum) [µM] | IC50 (A2780) [µM] | IC50 (HEK293) [µM]
C[C@@H]1CC[C@H]2[C@@H](C)C(=O)O[C@@H]3O[C@@]4(C)CC[C@@H]1[C@]32OO4 [ARTEMISININ] | 0.007 |  | 
C=C(C)C(=O)O[C@H]1C/C(C)=C\C(=O)/C=C(\C)[C@@H](O)[C@@H]2OC(=O)C(COC(C)=O)=C12 | 37.1 |  | 56

Now from value to compound, other results behind:

IC50 (Plasmodium falciparum) [µM] | IC50 (A2780) [µM] | Compound | IC50 (HEK293) [µM]
12.1 |  | C=C(C)C(=O)O[C@H]1C/C(C)=C\C(=O)C[C@@]2(C)O[C@H]2[C@H]2OC(=O)C(COC(C)=O)=C12 | 23.8
44.3 |  | C=C(C)C(=O)O[C@@H]1C/C(C)=C\[C@@]2(O)C=C(C)[C@H](O2)[C@H]2OC(=O)C(COC(C)=O)=C12 | 58.8
1.49 | 0.21 | C=C(C)C(=O)O[C@H]1C/C(C)=C\C(=O)/C=C(C)/C=C2/OC(=O)C(COC(C)=O)=C21 | 3.5
